OX1R antag-1: human HCRTR1 antagonism; O43613; CHO/OX1R cells, Fluo-8 calcium fluorescence, orexin A; inhibition, % at 5 µM; actives 0.43% (n = 330,000); AID 434989;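 active = inhibition above its plate's threshold, mean inhibition of all tested compounds on the plate plus 3 SD, cut at about 37% in these data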;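 also: 0% = orexin A challenge wells and 100% = SB-334867-A antagonist wells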
Target sequence (O43613 whole entry, looked up): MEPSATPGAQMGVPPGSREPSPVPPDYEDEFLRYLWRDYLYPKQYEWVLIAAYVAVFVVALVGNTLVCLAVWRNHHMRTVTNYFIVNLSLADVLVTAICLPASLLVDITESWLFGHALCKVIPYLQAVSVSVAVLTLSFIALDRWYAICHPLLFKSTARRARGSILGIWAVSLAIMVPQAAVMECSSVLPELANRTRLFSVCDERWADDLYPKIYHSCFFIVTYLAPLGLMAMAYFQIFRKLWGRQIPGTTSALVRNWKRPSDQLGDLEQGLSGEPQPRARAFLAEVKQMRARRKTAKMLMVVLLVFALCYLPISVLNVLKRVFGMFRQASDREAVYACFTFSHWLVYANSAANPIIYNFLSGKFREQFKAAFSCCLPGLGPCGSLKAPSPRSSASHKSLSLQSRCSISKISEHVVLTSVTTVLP
TAAR1 agonist: agonists of human TAAR1. Q96RJ0. CHO RD-HGA16 TAAR1, Fluo-8 calcium fluorescence; vehicle wells 0%, saturating PEA agonist 100%. actives 0.99% (n = 360,000). activation, % at 3 µM. AID 624467;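 active = activation above the mean activation of all test compounds in the run plus 3 SD, cut at about 38% in these data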
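Test system: RD-HGA16 (CHO) cells co-expressing Gα16 and hTAAR1 | Doses: Single dose, 3 µM | Schedule: 17-24 h seeding, 75 min 37 °C dye, 30 min RT | Evaluation: % activation from peak over basal fluorescence ratio, DMSO-to-PEA scaled | Technique: Kinetic Fluo-8 calcium fluorescence | Benchmarks: Low control DMSO, high control PEA (EC100)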
TAAR1 antagonist: human TAAR1 antagonism. CHO RD-HGA16 TAAR1, Fluo-8 calcium fluorescence, antagonist. inhibition, % at 3 µM. actives 1.5% (n = 360,000). AID 624466;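 active = inhibition above a per-plate cutoff, the mean inhibition of test compounds on that plate plus 3 SD, cut at about 49% in these data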;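 also: 0% = DMSO plus EC80 beta-PEA response and 100% = DMSO alone without agonist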
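test system = CHO RD-HGA16 cells bearing hTAAR1 | replication = singlicate | controls = DMSO-only wells and EC80 β-PEA-stimulated wells | reagent = EC80 β-phenethylamine stimulus | read-out basis = percent inhibition of PEA-evoked calcium signal, max/basal emission ratio | schedule = seeding 17-24 h prior, 75-min 37 °C, 30-min RT dye loading | signal = kinetic Fluo-8 calcium fluorescence measurement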
GPR7 antagonist: human neuropeptides B/W receptor 1 antagonism; P48145; GPR7-expressing cells, fluorescence antagonist assay; inhibition, % at 4.4 µM; actives 1.1% (n = 290,000); AID 1861; in the data active = inhibition above about 16%, passing the limit was not always enough;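 also: cells stimulated with the agonist NPW; 0% = agonist with vehicle and 100% = vehicle without agonist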
CHO parental Ca: counter-screen for OX1R antagonists: effect in parental CHO cells; parental CHO-K1, ATP-induced calcium, Fluo-8 fluorescence; inhibition, % at 5.6 µM; actives 0.63% (n = 330,000);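 active = inhibition above that plate's mean sample inhibition plus 3 SD, cut at about 26% in these data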;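 also: 0% = ATP-challenged DMSO wells and 100% = DMSO wells without ATP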
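Test system: untransfected parental CHO cell line. Compound: one dose, 5.6 µM nominal. Detection: intracellular calcium via Fluo-8 no-wash fluorescent dye. Measure: % inhibition. Benchmarks: ATP-challenged DMSO wells low, unchallenged DMSO wells high.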
OX1R antag-2: antagonists of human orexin 1 receptor (OX1R); AID 485270; inhibition, % at 6.6 µM; actives 1.8% (n = 330,000); O43613; OX1R-expressing cells, FRET antagonist read-out; in the data active = inhibition mostly above about 38%, no sharp cut-off; inactive = mostly below about 40%;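 also: 0% = agonist challenge alone and 100% = reference antagonist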
nonsel antag count: nonselective antagonist in TAAR1 antagonist counter-screen | shares compounds with TAAR1 antagonist | counterscreen cell line, calcium fluorescence, antagonist mode | inhibition, % at 3 µM | actives 77% (n = 2,400); in the data active = inhibition above about 22%;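 also: CHO-Ga16 host cells stimulated with ATP at an EC80 level; 0% = agonist EC80 plus vehicle and 100% = vehicle without agonist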
TAAR1 antag conf: confirmation of human TAAR1 antagonists | shares compounds with TAAR1 antagonist | TAAR1-expressing cells, fluorescence antagonist read-out | inhibition, % at 3 µM | actives 40% (n = 2,400) | AID 651785; in the data active = inhibition above about 49%;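 also: CHO-Ga16 host cells challenged with agonist PEA near its EC80; 0% = agonist at EC80 plus vehicle and 100% = vehicle with no agonist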
Ga16 ag counter: counter-screen for TAAR1 antagonists: nonselective Ga16 agonists; shares compounds with TAAR1 antagonist; Ga16-expressing cells, calcium fluorescence, agonist counterscreen; activation, % at 3 µM; actives 18% (n = 2,400); in the data active = activation above about 12%;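 also: 0% = vehicle wells and 100% = saturating stimulus response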
TAAR1 ag counter: counter-screen for human TAAR1 antagonists: TAAR1 agonists; activation, % at 3 µM; shares compounds with TAAR1 antagonist; hTAAR1 cell line, fluorescence activation, agonist mode; AID 651955; actives 2% (n = 2,400); in the data active = activation above about 37%;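 also: CHO cells stably expressing TAAR1 with calcium dye readout; 0% = DMSO vehicle and 100% = full agonist response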
Numbers without * were called inactive. In the library only some 4.5% were active in any assay of this set; here they are far more common.

`CC(C)(C)OC(=O)NCCCC[C@H](NC(=O)c1[nH]cnc1C(=O)Nc1ccc(CNC(=O)OC(C)(C)C)cc1)C(=O)OC(C)(C)C` gave OX1R antag-1 -41, TAAR1 agonist 13, TAAR1 antagonist 65*, CHO parental Ca -32, OX1R antag-2 25, nonsel antag count 28*, TAAR1 antag conf 49*, Ga16 ag counter 8 and TAAR1 ag counter 7.
`Cc1ccccc1-c1cc(C(=O)NCc2ccc(OC(F)(F)F)cc2)n(CC2CC(c3cccnc3)=NO2)n1` (stereo not drawn) gave OX1R antag-1 8, TAAR1 agonist 16, TAAR1 antagonist 70*, CHO parental Ca -4, OX1R antag-2 5, nonsel antag count 36*, TAAR1 antag conf 53*, Ga16 ag counter 7 and TAAR1 ag counter 11.
CCOc1ccc2[nH]c(=O)c(CN(Cc3cccs3)Cc3nnnn3C(C)(C)CC)cc2c1 was read as OX1R antag-1 -14, TAAR1 agonist 12, TAAR1 antagonist 55*, GPR7 antagonist -9, CHO parental Ca -46, OX1R antag-2 7, nonsel antag count 13, TAAR1 antag conf 37, Ga16 ag counter 5 and TAAR1 ag counter 14.
For COc1cccc2cc(C(C)N(CCCN3CCOCC3)C(=S)Nc3cc(C)ccc3C)oc12 (stereo not drawn) the results were OX1R antag-1 -15, TAAR1 agonist -3, TAAR1 antagonist -30, GPR7 antagonist -3, CHO parental Ca -6 and OX1R antag-2 5.
For CCN=c1sc(C(=O)NCCc2ccccc2)cc(=O)n1CC the results were OX1R antag-1 -16, TAAR1 agonist 26, TAAR1 antagonist 55*, GPR7 antagonist -4, CHO parental Ca -14, OX1R antag-2 20, nonsel antag count 31*, TAAR1 antag conf 53*, Ga16 ag counter 11 and TAAR1 ag counter 25.
O=C(c1cccc(F)c1)N1CCN(c2cccc(C(F)(F)F)c2)CC1 was read as OX1R antag-1 -12, TAAR1 agonist 2, TAAR1 antagonist -2, GPR7 antagonist -3, CHO parental Ca -16 and OX1R antag-2 2.
Screening O=C(NCCc1ccccc1)c1ccc2c(c1)S(=O)(=O)c1ccccc1C2=O returned OX1R antag-1 -25, TAAR1 agonist 16, TAAR1 antagonist 52*, CHO parental Ca -19, OX1R antag-2 24, nonsel antag count 21, TAAR1 antag conf 46, Ga16 ag counter 7 and TAAR1 ag counter 6.
For COc1ccc(/C=N/NC(=O)c2ccc(COc3cccc4cccnc34)cc2)cc1O the results were OX1R antag-1 -27, TAAR1 agonist 8, TAAR1 antagonist 63*, GPR7 antagonist -17, CHO parental Ca -16, OX1R antag-2 23, nonsel antag count 26*, TAAR1 antag conf 44, Ga16 ag counter 10 and TAAR1 ag counter 12.
COc1ccc(CN2CCN(c3ccc(F)cc3)CC2)c(OC)c1OC was read as OX1R antag-1 -27, TAAR1 agonist 18, TAAR1 antagonist -13, GPR7 antagonist -11, CHO parental Ca -1 and OX1R antag-2 6.
CC(=O)c1nnn(-c2cccc([N+](=O)[O-])c2)c1C was read as OX1R antag-1 -16, TAAR1 agonist 2, TAAR1 antagonist -2, GPR7 antagonist 0, CHO parental Ca -3 and OX1R antag-2 30.
For O=C(CCN1C(=O)/C(=C\c2ccccc2Cl)SC1=S)Nc1cccnc1 the results were OX1R antag-1 -19, TAAR1 agonist 12, TAAR1 antagonist 50*, GPR7 antagonist -24, CHO parental Ca -7, OX1R antag-2 41, nonsel antag count 48*, TAAR1 antag conf 69*, Ga16 ag counter 18* and TAAR1 ag counter 23.
`O=C(N/N=C/c1cccc(O)c1)c1ccc(COc2ccccc2Br)cc1` gave OX1R antag-1 -14, TAAR1 agonist 0, TAAR1 antagonist 91*, GPR7 antagonist -13, CHO parental Ca -20, OX1R antag-2 37, nonsel antag count 27*, TAAR1 antag conf 78*, Ga16 ag counter 4 and TAAR1 ag counter 5.
For COc1cc2nc(N(CCCN(C)C)C(=O)c3ccc(S(=O)(=O)N(C)C4CCCCC4)cc3)sc2cc1OC the results were OX1R antag-1 -10, TAAR1 agonist 18, TAAR1 antagonist -13, CHO parental Ca -1 and OX1R antag-2 9.
`Oc1ccc2ccccc2c1/C=N/Nc1ccccc1` gave OX1R antag-1 0, TAAR1 agonist 0, TAAR1 antagonist 1, GPR7 antagonist -4, CHO parental Ca 1 and OX1R antag-2 -1.
For Clc1ccc(OCc2nnc(SCc3nc4ccccc4[nH]3)n2Cc2ccco2)cc1 the results were OX1R antag-1 -17, TAAR1 agonist 7, TAAR1 antagonist 50*, GPR7 antagonist 9, CHO parental Ca -17, OX1R antag-2 17, nonsel antag count 45*, TAAR1 antag conf 54*, Ga16 ag counter 14* and TAAR1 ag counter 15.
`CC(=O)NC(c1cccs1)c1cc(Cl)c2ccccc2c1O` (stereo not drawn) gave OX1R antag-1 -10, TAAR1 agonist 4, TAAR1 antagonist 2, CHO parental Ca -18 and OX1R antag-2 19.
CCOC(=O)c1oc2ccccc2c1NC(=O)c1cccc(OC)c1 was read as OX1R antag-1 -52, TAAR1 agonist 4, TAAR1 antagonist -10, GPR7 antagonist -17, CHO parental Ca -33 and OX1R antag-2 9.
`Cc1cc(C)c(C2=NOC3c4ccccc4OCC23)c(C)c1` (stereo not drawn) gave TAAR1 agonist 1 and TAAR1 antagonist -11.
CC1(C)CC(=O)C=C(c2ccc(COC(=O)C3CC3)cc2)C1=O was read as TAAR1 agonist 1 and TAAR1 antagonist 9.
Screening Cc1ccc(CSc2nnc(SCC(=O)N/N=C/c3c[nH]c4ccccc34)s2)cc1 returned TAAR1 agonist 9, TAAR1 antagonist 79*, GPR7 antagonist -14, nonsel antag count 28*, TAAR1 antag conf 43, Ga16 ag counter 3 and TAAR1 ag counter 3.

High-throughput results as filed in PubChem BioAssay.
